The values below come from ChEMBL document CHEMBL5032510, “Identification of Novel Fused Heteroaromatics-Based MALT1 Inhibitors by High-Throughput Screening to Treat B Cell Lymphoma” (J Med Chem, 2021).

Experiment [1] addresses T1, Mucosa-associated lymphoid tissue lymphoma translocation protein 1 (Homo sapiens, UniProt Q9UDY8).
T1 sequence (Q9UDY8 whole entry): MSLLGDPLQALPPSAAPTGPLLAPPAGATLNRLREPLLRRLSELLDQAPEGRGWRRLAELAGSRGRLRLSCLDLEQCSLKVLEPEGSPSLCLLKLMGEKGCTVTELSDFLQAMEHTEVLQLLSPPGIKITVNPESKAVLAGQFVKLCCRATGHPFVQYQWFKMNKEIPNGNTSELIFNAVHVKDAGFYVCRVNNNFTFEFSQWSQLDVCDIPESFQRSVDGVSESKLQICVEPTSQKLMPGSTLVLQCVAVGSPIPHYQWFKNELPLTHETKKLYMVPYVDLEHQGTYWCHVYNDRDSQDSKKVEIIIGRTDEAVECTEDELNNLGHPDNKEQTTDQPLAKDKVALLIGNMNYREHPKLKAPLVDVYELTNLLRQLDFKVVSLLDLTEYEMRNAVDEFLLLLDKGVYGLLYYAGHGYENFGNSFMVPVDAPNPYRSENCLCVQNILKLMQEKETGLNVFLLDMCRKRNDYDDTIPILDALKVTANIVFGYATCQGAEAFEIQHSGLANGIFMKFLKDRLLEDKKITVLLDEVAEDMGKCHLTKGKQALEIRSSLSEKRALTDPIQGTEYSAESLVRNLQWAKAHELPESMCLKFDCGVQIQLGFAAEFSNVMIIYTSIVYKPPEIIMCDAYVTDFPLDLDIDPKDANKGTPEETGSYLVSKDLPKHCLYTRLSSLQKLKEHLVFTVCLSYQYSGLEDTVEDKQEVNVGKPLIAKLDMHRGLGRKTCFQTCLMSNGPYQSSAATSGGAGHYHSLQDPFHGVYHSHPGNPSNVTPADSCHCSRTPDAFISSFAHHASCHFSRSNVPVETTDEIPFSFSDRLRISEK
The experiment is described as follows: Inhibition of MALT1 (340 to 789 residues) (unknown origin) using Ac-LRSR-AMC as substrate by fluorescence based analysis. An outline of the steps: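 N-terminal His-tagged LZ-MALT1 expressed in E. coli, purified by Ni-NTA then gel filtration. Fluorescence read at 360/465 nm. IC₅₀ came from concentration–response curves; mean of three independent experiments.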

Experiment [2] has as its target T1, Mucosa-associated lymphoid tissue lymphoma translocation protein 1. The experiment is described as follows: Inhibition of full length recombinant wild type MALT1 (unknown origin) using Ac-LVSR-AMC as substrate by HTS assay.
For experiment [3] the target is unchanged. As to the kind of experiment: Inhibition of MALT1 (329-824 residues) (unknown origin) using PT14 as substrate incubated for 60 mins by fluorescence based assay.
The target is the same in experiment [4]. As to the kind of experiment: Inhibition of N-terminal his-tagged GCN4 leucine zipper fused human MALT1 […] expressed in Escherichia coli using Ac-LVSR-AMC as substrate by HTS assay.
A short description of experiment [5]: Antiproliferative activity against human HBL1 cells assessed as inhibition of cell growth incubated for 72 hrs by Celltiter-Glo luminescent assay. Format: functional. An outline of the steps: (§1)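 Exponentially growing cells were seeded at 1 × 10⁴ per 100 μL. HBL-1 and TMD8 were kept in RPMI with 10% FBS, 2 mM glutamine and 10 mM HEPES; OCI-LY1 in Iscove's medium with 20% FBS; all at 37 °C and 5% CO2. Cells were exposed to DMSO or 2-fold serial dilutions from 100 μM for 72 h, in triplicate on one plate. CellTiter-Glo luminescence was read after 1 h. Growth inhibition was calculated against control, accounting for initial cell number, and GI50 was fitted.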

In the next experiment the test system is TMD8. The experiment is described as follows: Antiproliferative activity against human TMD8 cells assessed as inhibition of cell growth incubated for 72 hrs by Celltiter-Glo luminescent assay. Format: functional. An outline of the steps: as §1
The subject of a further experiment is OCI-Ly1. As to the kind of experiment: Antiproliferative activity against human OCI-Ly1 cells assessed as inhibition of cell growth incubated for 72 hrs by Celltiter-Glo luminescent assay. Format: functional. A digest of the protocol:
as §1

Structures are written as SMILES. Activity calls are given as the source filed them. The rule behind the calls is not given here.

For `CC(C)[C@H](NC(=O)c1ccc(Br)cc1)C(=O)N1CCC[C@H]1C(=O)N[C@@H](CCCNC(=N)N)C(=O)CF`, the IC50 in experiment [1] stood at 0.01 µM.
Regarding `COCCOc1nc(-c2ccc(Cl)c(Cl)c2)n(-c2ccc(NC(=O)CCl)cc2)n1`, the 50% inhibitory concentration (IC50) in experiment [2] was determined as 5.84 µM.
Take `CO[C@@H](C)c1c(NC(=O)Nc2cnc(C(=O)N3CCCC3)c(Cl)c2)cnc2cc(Cl)nn12`: the midpoint of inhibition in experiment [3], the IC50, lay at 0.005 µM.
In experiment [4], `COc1ccc(OC)c(NC(=O)c2sc(=S)n(-c3cccc(Br)c3)c2NC(=O)CCl)c1` came in with a half-maximal inhibitory concentration (IC50) of 4.6 µM. For the same molecule, the GI50 in experiment [5] amounted to 1.8 µM; in the experiment with TMD8, 1.2 µM; with OCI-Ly1 it was 12.7 µM.
For the molecule `O=C(Nc1cccc(F)c1)c1sc(=S)n2c1[nH]c(=O)c1cc(Br)ccc12`, 16.1 µM corresponded to half-maximal inhibition in experiment [4] (IC50). Besides, the concentration for 50% growth inhibition (GI50) (in experiment [5]; with TMD8; in the experiment on OCI-Ly1) was 17.1 µM throughout.
Molecule `COc1ccc(OC)c(NC(=O)c2sc(=S)n(-c3cccc(C(F)(F)F)c3)c2NC(=O)CCl)c1` had an IC50 in experiment [4] of 3.2 µM. In addition, the results for the GI50 (in experiment [5]; in the experiment on TMD8; with OCI-Ly1) were 2.2 µM, 1.3 µM and 13.3 µM, respectively.
The molecule `O=C(NCc1cccs1)c1sc(=S)n2c1[nH]c(=O)c1cc(Br)ccc12` came in with an IC50 in experiment [4] of 4.1 µM. For the same molecule, the GI50 was 13 µM in experiment [5] and 22 µM in the experiment with TMD8. The outcome with OCI-Ly1 was inactive.
On to `COc1ccc(OC)c(NC(=O)c2sc(=S)n3c2[nH]c(=O)c2cc(Cl)ccc23)c1`, for which, in experiment [4], the concentration for half-maximal inhibition (IC50) worked out at 3.2 µM. Further, the GI50 worked out at 14 µM in experiment [5], 12.4 µM in the experiment with TMD8 and 28.1 µM with OCI-Ly1.
For the molecule `O=C(O)c1cccc(NC(=O)c2sc(=S)n3c2[nH]c(=O)c2ccc(Cl)cc23)c1`, in experiment [4], the 50% inhibitory concentration (IC50) was determined as 8.36 µM. The 50% growth inhibitory concentration (GI50) (in experiment [5]; with TMD8; in the experiment with OCI-Ly1) was 22.8 µM each time.
In experiment [4], `Cc1ccc(NC(=O)c2sc(=S)n3c2[nH]c(=O)c2cc(C)ccc23)c(C)c1` gave an IC50 of 7.16 µM. Further, the GI50 worked out at 20.4 µM in experiment [5] and 15.6 µM with TMD8. Moreover, the result in the experiment on OCI-Ly1 was inactive.
In experiment [4], `CCc1ccccc1NC(=O)c1sc(=S)n2c1[nH]c(=O)c1cc(C)ccc12` yielded an IC50 of 18.5 µM. In addition, the GI50 (in experiment [5]; with TMD8; in the experiment on OCI-Ly1) was 31.3 µM each time.
Regarding `O=C(NCc1ccccc1Cl)c1sc(=S)n2c1[nH]c(=O)c1cc(Br)ccc12`, in experiment [4], the IC50 was determined as 2.3 µM. Further, the concentration for 50% growth inhibition (GI50) in experiment [5] came out at 19 µM; in the experiment with TMD8, 15 µM; with OCI-Ly1 it was 30 µM.
On to `Cc1ccc(NC(=O)c2sc(=S)n3c2[nH]c(=O)c2cc(Br)ccc23)c(C)c1`, for which the IC50 in experiment [4] amounted to 6.4 µM. Also, the figures for the GI50 (in experiment [5]; with TMD8; in the experiment on OCI-Ly1) were 17 µM, 10 µM and 26 µM, respectively.
As for `COc1ccc(OC)c(NC(=O)c2sc(=S)n3c2[nH]c(=O)c2cc(Br)ccc23)c1`, the half-inhibitory concentration (IC50) in experiment [4] turned out to be 6.9 µM. For the same molecule, the GI50 in experiment [5] is 11.7 µM; in the experiment with TMD8 it was 11 µM; in the experiment on OCI-Ly1, 12.9 µM.
In turn, `COc1ccc(OC)c(NC(=O)c2sc(=S)n(-c3ccc(Cl)cc3)c2NC(=O)CCl)c1` gave an IC50 in experiment [4] of 7 µM. Besides, the GI50 in experiment [5] worked out at 1.5 µM; with TMD8, 1 µM; in the experiment on OCI-Ly1 it was 13 µM.
`COc1cccc(CNC(=O)c2sc(=S)n3c2[nH]c(=O)c2cc(Br)ccc23)c1` gave a half-inhibitory concentration (IC50) in experiment [4] of 12.8 µM. Also, the GI50 (in experiment [5]; in the experiment with TMD8; in the experiment with OCI-Ly1) was 16.1 µM each time.
`COC(=O)c1ccc2c(=O)[nH]c3c(C(=O)Nc4ccc(F)cc4F)sc(=S)n3c2c1` had an IC50 in experiment [4] of 12.2 µM. The GI50 in experiment [5] worked out at 14.2 µM; with TMD8 it was 28.2 µM; in the experiment with OCI-Ly1 it was 21.6 µM.
For the molecule `CSc1ccc2c(c1)N(CCC1CCCCN1C)c1ccccc1S2` (centres undefined) [THIORIDAZINE], half-maximal inhibition in experiment [4] (IC50) required 4.1 µM. The GI50 in experiment [5] was determined as 6.6 µM; in the experiment on TMD8, 5.9 µM; in the experiment on OCI-Ly1, 13.4 µM.
In turn, `COc1ccc(OC)c(NC(=O)c2sc(=S)n3c2[nH]c(=O)c2ccc(Cl)cc23)c1` yielded an IC50 in experiment [4] of 5.2 µM. Moreover, the 50% growth inhibitory concentration (GI50) in experiment [5] was determined as 8.2 µM; in the experiment on TMD8, 8.4 µM; in the experiment with OCI-Ly1 it was 20.7 µM.
The molecule `COc1ccccc1CNC(=O)c1sc(=S)n2c1[nH]c(=O)c1cc(Cl)ccc12` came in with a 50% inhibitory concentration (IC50) in experiment [4] of 6 µM. The GI50 (in experiment [5]; in the experiment with TMD8) was 40 µM throughout. The result in the experiment with OCI-Ly1 was inactive.
`COc1ccc(OC)c(NC(=O)c2sc(=S)n(-c3cccc(C#N)c3)c2NC(=O)CCl)c1` showed a concentration for half-maximal inhibition (IC50) in experiment [4] of 5.5 µM. Further, the GI50 in experiment [5] stood at 1.7 µM; in the experiment with TMD8 it was 1.6 µM; in the experiment on OCI-Ly1, 11.8 µM.
The matching figures for `O=C(O)c1cccc(NC(=O)c2sc(=S)n3c2[nH]c(=O)c2cc(Br)ccc23)c1`: 14.9 µM, 12.4 µM, 23.7 µM and 23.7 µM.
